Experimental data reported in ChEMBL document CHEMBL4651341, “The discovery of a novel series of compounds with single-dose efficacy against juvenile and adult Schistosoma species” (PLoS Negl Trop Dis, 2021).
Converted amounts (≈) assume the structure as drawn.

Key:
Schistosoma mansoni [1] = assay: Concentration required to kill 50% of 42 day old worms 5 days after drug treatment.; type: functional, organism-based; details: Puerto Rican, 120 h
Procedure, shortened: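 Adult S. mansoni were perfused from CD1 mice 6 weeks post-infection and washed. They were cultured 3 pairs per well in 1 mL DMEM with 2 mM glutamine, penicillin/streptomycin and 10% FCS […] at 37 °C, 5% CO2. Viability of individual worms was scored on day 5 (120 h).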

Schistosoma mansoni [2] = assay: Concentration required to kill 50% of 21 day old worms 5 days after drug treatment.; type: functional, organism-based; details: Puerto Rican, 120 h
Procedure, shortened: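 Juvenile S. mansoni (Puerto Rican strain) were perfused from CD1 mice 3 weeks post-infection and washed. They were cultured 6–8 per well in 200 µL DMEM with 2 mM glutamine, penicillin/streptomycin and 10% FCS at 37 °C, 5% CO2. Viability of individual worms was scored on day 5 after dosing (120 h).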

[3] = Concentration required to kill 50% MRC-5 cells as detected by Alamar blue staining; type: toxicity, cell-based, MRC5; details: homo sapiens, read-out: TC50 (the source's name)
[4] = Concentration required to kill 50% HepG2 cells as detected by MTT staining; type: toxicity, cell-based; details: homo sapiens, read-out: TC50 (the source's name)
[5] = Mean oral bioavailability in Swiss albino male mice at […] per compound (administered in a mixture of 5 compounds to 3 mice) assessed by LCMS/MS.; further: dose 2.5 mg/kg; type: ADME, organism-based; details: male, Swiss albino, mouse, in vivo, read-out: Bioavailability
[6] = Mean AUC inf in Swiss albino male mice at 1 mg/kg per compound (administered iv in a mixture of 5 compounds to 3 mice) assessed by LCMS/MS.; type: ADME, organism-based; details: male, Swiss albino, mouse, in vivo
Procedure, shortened: (§1)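 Male Swiss albino mice (~30 g), 3 per experiment, mostly dosed as mixtures of 5 compounds iv via the lateral tail vein. Vehicle: 10% DMSO/90% 50 mM Na2HPO4 with 0.5% Tween-80. Blood sampled at 5, 15, 30 min and 1, 2, 4, 8, 24 h. Plasma stored at −20 °C and quantified by LC-MS after acetonitrile precipitation.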

[7] = Mean observed clearance in Swiss albino male mice at 1 mg/kg per compound (administered iv in a mixture of 5 compounds to 3 mice) assessed by LCMS/MS.; type: ADME, organism-based; details: male, Swiss albino, mouse, in vivo, read-out: Clearance (converted); procedure, shortened: as §1
[8] = Mean volume of distribution at steady state in Swiss albino male mice at 1 mg/kg per compound (administered iv in a mixture of 5 compounds to 3 mice) assessed by LCMS/MS.; type: ADME, organism-based; details: mouse, in vivo, read-out: Volume
Procedure, shortened: (§2)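 Male Swiss albino mice (~30 g), 3 per experiment, mostly dosed as mixtures of 5 compounds iv via the lateral tail vein. Vehicle: 10% DMSO/90% 50 mM Na2HPO4 with 0.5% Tween-80. Plasma stored at −20 °C and quantified by LC-MS after acetonitrile precipitation.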

[9] = Mean half-life in Swiss albino male mice at 1 mg/kg per compound (administered iv in a mixture of 5 compounds to 3 mice) assessed by LCMS/MS.; type: ADME, organism-based; details: mouse, in vivo; procedure, shortened: as §2
[10] = Mean plasma concentration at 24h in Swiss albino male mice at […] per compound (administered orally in a mixture of 5 compounds to 3 mice) assessed by LCMS/MS.; type: ADME, organism-based; details: mouse, po
[11] = Mean plasma concentration at 4h in Swiss albino male mice at […] per compound (administered orally in a mixture of 5 compounds to 3 mice) assessed by LCMS/MS.; type: ADME, organism-based; details: mouse, po
[12] = Mean time to peak plasma concentration in Swiss albino male mice at […] per compound (administered orally in a mixture of 5 compounds to 3 mice) assessed by LCMS/MS.; type: ADME, organism-based; details: mouse, po
[13] = Percentage of parent compound remaining after incubation for 90 minutes with cyropreserved mouse hepatocytes at a concentration of 1uM compound and […], determined by LCMS; type: ADME, tissue-based, Hepatocyte; details: cryopreserved mouse hepatocytes, read-out: Stability
Procedure, shortened: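 Compound was incubated at 1 µM final (2 µM working solution mixed 1:1 with hepatocyte suspension) in supplemented KHB pH 7.4. Conditions: 37 °C, 5% CO2, gentle mixing, duplicates. Reaction quenched with ice-cold acetonitrile containing standard; analysed by LC-MS/MS. % remaining = AUC at t / AUC at T0.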

[14] = Solubility at 25 degC of compound (diluted from DMSO) in PBS at pH 7.4 determined after 24h (1h sonication, 22h shaking, 1h sonication) by LCMS/MS; type: physicochemical

Compound	EC50 (Schistosoma mansoni [1])	EC50 (Schistosoma mansoni [2])	CC50 [3]	CC50 [4]	bioavailability [5]	AUC(0-inf) [6]	clearance [7]	Vd [8]	half-life [9]	concentration at 24 h [10]	concentration at 4 h [11]	Tmax [12]	remaining at 1.5 h, 1 µM [13]	solubility kinetic at 24 h [14]
COc1ccc(-c2cnc3cnc(-c4ccc(N5CCN(C)CC5)nc4)cn23)cc1	> 25 µM	15 µM	20.9 µM	–	–	–	–	–	–	–	–	–	–	–
CCOc1cccc(-c2cn3c(-c4ccc(OC)cc4)cnc3cn2)c1	12.1 µM	11 µM	37.7 µM	–	–	–	–	–	–	–	–	–	–	–
CC(C)Oc1cccc(-c2cn3c(-c4cnn(Cc5ccccc5)c4)cnc3cn2)c1	> 25 µM	> 25 µM	39.4 µM	–	–	–	–	–	–	–	–	–	–	–
CC(C)c1cccc(-c2cn3c(-c4ccc(O)c(F)c4)cnc3cn2)c1	0.823 µM	1.32 µM	> 50 µM	> 30 µM	–	–	–	–	–	–	–	–	–	–
COc1ccc(-c2cnc3cnc(-c4cccc(OC(C)C)c4)cn23)cc1OC	5.56 µM	9.51 µM	28.7 µM	–	–	–	–	–	–	–	–	–	–	–
CC(C)Oc1cccc(-c2cn3c(-c4ccc5[nH]ncc5c4)cnc3cn2)c1	7.19 µM	7.5 µM	22.2 µM	–	–	–	–	–	–	–	–	–	–	–
CC1(c2nc3cnc(-c4ccc(F)c(C(F)(F)F)c4)cn3c2-c2c(F)cc(O)cc2F)CC1	0.0563 µM	0.0796 µM	–	7.9 µM	55.6%	528 ng·h/mL	15.9 mL/min/kg	9.19 L/kg	8.48 h	7.01 ng/mL	76 ng/mL	0.25 h	41.7%	32.8 µM (≈ 15.2 µg/mL)
CCc1nc2cnc(-c3ccc(F)c(C(F)(F)F)c3)cn2c1-c1c(F)cc(O)cc1F	0.0528 µM	0.0514 µM	–	8.3 µM	47.7%	464 ng·h/mL	18 mL/min/kg	8.79 L/kg	10 h	12.3 ng/mL	50.3 ng/mL	0.25 h	36%	1.5 µM (≈ 0.656 µg/mL)
CC(C)c1cccc(-c2cn3c(-c4ccc(O)cc4F)cnc3cn2)c1	0.262 µM	0.636 µM	11.1 µM	> 11.1 µM	–	–	–	–	–	–	–	–	–	1.23 µM (≈ 0.427 µg/mL)
CCc1cccc(-c2cn3c(-c4ccc(OC)c(OC)c4)cnc3cn2)c1	1.06 µM	2.79 µM	29.9 µM	–	–	–	–	–	–	–	–	–	–	–
Fc1ccc(-c2cn3c(-c4ccc5[nH]ncc5c4F)c(C(F)(F)F)nc3cn2)cc1CC(F)(F)F	0.0119 µM	0.0104 µM	–	5.3 µM	52.5%	328 ng·h/mL	25.5 mL/min/kg	3.28 L/kg	2.75 h	0.971 ng/mL	57.2 ng/mL	0.5 h	55.8%	0.0917 µM (≈ 0.0456 µg/mL)
Fc1ccc(-c2cn3c(-c4ccc5[nH]ncc5c4F)c(C(F)(F)F)nc3cn2)cc1OC(F)(F)F	0.0169 µM	0.0208 µM	–	12.2 µM	81%	2700 ng·h/mL	3.23 mL/min/kg	5.89 L/kg	22.1 h	165 ng/mL	358 ng/mL	1 h	94.2%	0.785 µM (≈ 0.392 µg/mL)
COc1ccc(-c2cnc3cnc(-c4cccc(OC)c4)cn23)cc1	6.75 µM	12.6 µM	> 49.9 µM	–	–	–	–	–	–	–	–	–	–	–
CC(C)Oc1cccc(-c2ccc3nnc(-c4ccc(O)cc4)n3c2)c1	–	> 25 µM	> 50 µM	–	–	–	–	–	–	–	–	–	–	–
Oc1ccc(-c2cnc3ccc(-c4cccc(C(F)(F)F)c4)nn23)c(F)c1	> 25 µM	> 25 µM	> 50 µM	–	–	–	–	–	–	–	–	–	–	–
Oc1cc(F)c(-c2c(C3CCC3)nc3cnc(-c4ccc(F)c(C(F)(F)F)c4)cn23)c(F)c1	0.0586 µM	0.0729 µM	–	5.7 µM	48.6%	1060 ng·h/mL	7.9 mL/min/kg	4.74 L/kg	9.17 h	21.7 ng/mL	161 ng/mL	0.333 h	48.2%	51.6 µM (≈ 23.9 µg/mL)
Cc1nc2cnc(-c3ccc(F)c(C(F)(F)F)c3)cn2c1-c1c(F)cc(OP(=O)(O)O)cc1F	–	0.103 µM	–	6.8 µM	39.3%	111 ng·h/mL	75.3 mL/min/kg	7.18 L/kg	2.31 h	0.1 ng/mL	15.6 ng/mL	0.25 h	40.8%	136 µM (≈ 68.4 µg/mL)
CC(C)c1nc2cnc(-c3ccc(F)c(S(F)(F)(F)(F)F)c3)cn2c1-c1ccc2[nH]ncc2c1F	0.0112 µM	0.00821 µM	–	–	83.3%	1470 ng·h/mL	5.75 mL/min/kg	3.39 L/kg	8.96 h	71.4 ng/mL	381 ng/mL	2.33 h	68.1%	0.865 µM (≈ 0.446 µg/mL)
COc1ccc(-c2cnc3cnc(-c4cccc(Cl)c4)cn23)cc1	12.2 µM	13.1 µM	> 50 µM	–	–	–	–	–	–	–	–	–	–	–
COc1ccc(-c2cnc3ccc(-c4cccc(C(C)C)c4)nn23)cc1O	5.59 µM	8.26 µM	11.3 µM	9.24 µM	–	–	–	–	–	–	–	–	–	–
CC(C)c1nc2cnc(-c3ccc(F)c(C(F)(F)F)c3)nc2n1-c1c(F)cc(O)cc1F	0.0714 µM	0.128 µM	–	4.8 µM	45%	360 ng·h/mL	23.3 mL/min/kg	7.39 L/kg	7.09 h	5.17 ng/mL	52.6 ng/mL	0.25 h	12.5%	1.26 µM (≈ 0.57 µg/mL)
CC(C)Oc1cccc(-c2cn3c(-c4ccnc(C(F)(F)F)c4)cnc3cn2)c1	> 25 µM	> 25 µM	> 49.2 µM	–	–	–	–	–	–	–	–	–	–	–
CC(C)c1cccc(-c2ccc3nnc(-c4cccc(NS(C)(=O)=O)c4)n3c2)c1	–	24.6 µM	> 50 µM	–	–	–	–	–	–	–	–	–	–	–
CC(C)c1nc2cnc(-c3cccc(S(F)(F)(F)(F)F)c3)cn2c1-c1c(F)cc(O)cc1F	0.0238 µM	< 0.012 µM	–	6.6 µM	18.4%	231 ng·h/mL	36.2 mL/min/kg	2.64 L/kg	1.76 h	0.1 ng/mL	16.6 ng/mL	0.25 h	31.1%	6.63 µM (≈ 3.26 µg/mL)
COc1ccc(-c2nnc3ccc(-c4cccc(C(C)C)c4)cn23)cn1	–	24.2 µM	45.8 µM	–	–	–	–	–	–	–	–	–	–	–
CCc1nn2cnc(-c3ccc(F)c(C(F)(F)F)c3)cc2c1-c1c(F)cc(O)cc1F	0.0109 µM	0.0323 µM	–	9.8 µM	21.1%	144 ng·h/mL	58.5 mL/min/kg	4.06 L/kg	1.24 h	0.01 ng/mL	9.68 ng/mL	0.333 h	50.7%	1.21 µM (≈ 0.529 µg/mL)
COc1ccc(-c2cnc3cnc(-c4cccc(OC(C)C)c4)cn23)c(OC)c1	12.7 µM	12.5 µM	> 48.9 µM	–	–	–	–	–	–	–	–	–	–	–
CC(C)c1nc2cnc(-c3ccc(F)c(C(F)(F)F)c3)cn2c1-c1c(F)cc(OP(=O)(O)O)cc1F	0.0272 µM	0.025 µM	–	6.5 µM	21.4%	54.7 ng·h/mL	153 mL/min/kg	3.62 L/kg	0.416 h	0.1 ng/mL	4.01 ng/mL	0.25 h	0.9%	179 µM (≈ 95.1 µg/mL)
COc1ccc(-c2nnc3ccc(-c4cccc5c4OCC5)cn23)cc1OC	–	24.8 µM	27.6 µM	–	–	–	–	–	–	–	–	–	–	–
